# In ChEMBL document CHEMBL1629602, “Reconstruction of the phenotypes of methicillin-resistant Staphylococcus aureus by replacement of the staphylococcal cassette chromosome mec with a plasmid-borne copy of Staphylococcus sciuri pbpD gene” (2009):
# Assays:
# Staphylococcus aureus [1] = assay: Antibacterial activity against chloramphenicol-susceptible and oxacillin, erythromycin, tetracycline-resistant Staphylococcus aureus COL
# Staphylococcus aureus [2] = assay: Antibacterial activity against tetracycline-resistant Staphylococcus aureus COL-S carrying SAmecA plasmid; format: functional
# In short: (§1)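 Oxacillin MIC by population analysis: overnight-culture aliquots plated on tryptic soy agar with increasing oxacillin concentrations. CFU counted after 72 h at 30°C.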
# Staphylococcus aureus [3] = assay: Antibacterial activity against chloramphenicol, tetracycline-resistant Staphylococcus aureus COL-S carrying SAmecA/mecI-mecR1 plasmid; format: functional
# In short: as §1
# Staphylococcus aureus [4] = assay: Antibacterial activity against tetracycline-resistant Staphylococcus aureus COL-S carrying SSpbpD plasmid; format: functional
# In short: as §1
# Staphylococcus aureus [5] = assay: Antibacterial activity against chloramphenicol-resistant Staphylococcus aureus COL carrying mecI-mecR1 plasmid; format: functional
# In short: as §1
# Staphylococcus aureus [6] = assay: Antibacterial activity against oxacillin, chloramphenicol, erythromycin-susceptible and tetracycline-resistant Staphylococcus aureus COL-S with SCCmec excised; format: functional
# In short: as §1
# Staphylococcus aureus [7] = assay: Antibacterial activity against chloramphenicol, tetracycline-resistant Staphylococcus aureus COL-S carrying SSpbpD/mecI-mecR1 plasmid; format: functional
# In short: as §1
Compound,MIC (Staphylococcus aureus [1]),MIC (Staphylococcus aureus [2]),MIC (Staphylococcus aureus [3]),MIC (Staphylococcus aureus [4]),MIC (Staphylococcus aureus [5]),MIC (Staphylococcus aureus [6]),MIC (Staphylococcus aureus [7])
CO/N=C(\C(=O)N[C@@H]1C(=O)N2C(C(=O)O)=C(COC(C)=O)CS[C@H]12)c1csc(N)n1 [CEFOTAXIME],800 µg/mL,800 µg/mL,6 µg/mL,200 µg/mL,6 µg/mL,0.8 µg/mL,6 µg/mL
CO[C@@]1(NC(=O)Cc2cccs2)C(=O)N2C(C(=O)O)=C(COC(N)=O)CS[C@@H]21 [CEFOXITIN],800 µg/mL,400 µg/mL,6 µg/mL,200 µg/mL,3 µg/mL,3 µg/mL,1.5 µg/mL
CO/N=C(\C(=O)N[C@@H]1C(=O)N2C(C(=O)O)=CCS[C@H]12)c1csc(N)n1 [CEFTIZOXIME],800 µg/mL,800 µg/mL,3 µg/mL,400 µg/mL,3 µg/mL,0.8 µg/mL,12 µg/mL
CC1=C(C(=O)O)N2C(=O)[C@@H](NC(=O)[C@H](N)C3=CCC=CC3)[C@H]2SC1 [CEPHRADINE],400 µg/mL,400 µg/mL,12 µg/mL,100 µg/mL,6 µg/mL,6 µg/mL,3 µg/mL
N[C@@H]1CONC1=O [CYCLOSERINE],1 µg/mL,8 µg/mL,–,0.75 µg/mL,–,–,–
Cc1onc(-c2ccccc2)c1C(=O)N[C@@H]1C(=O)N2[C@@H]1SC(C)(C)[C@@H]2C(=O)O [OXACILLIN],800 µg/mL,400 µg/mL,0.8 µg/mL,400 µg/mL,0.4 µg/mL,0.8 µg/mL,0.4 µg/mL
